From ChEMBL document CHEMBL1138293, “Novel peptide inhibitors of human secretory phospholipase A2 with antiinflammatory activity: solution structure and molecular modeling” (J Med Chem, 2007)
Activity calls are given as the source filed them. The calls are words filed in the database; no cut-off is given here.

Experiments:
[1] = Inhibition of human recombinant synovial PLA2
In short: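 Purified human synovial type IIA sPLA2 (0.85 pmol) was preincubated with peptide (1-250 range) and then reacted with [3H]arachidonate-labeled E. coli membranes in 100 mM Tris-HCl, 25 mM CaCl2, pH 7.5. Released [3H]arachidonate was counted by liquid scintillation, in triplicate. IC50 (mean ± SD) was obtained from sigmoid curves by nonlinear regression of % inhibition versus buffer-only control.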

Homo sapiens [2] = species: Homo sapiens; test: Inhibition of human recombinant synovial PLA2 by at 5 uM
In short: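 Single peptide concentration of 5 µM against purified human synovial type IIA sPLA2 (0.85 pmol), with [3H]arachidonate-labeled E. coli membranes as substrate in 100 mM Tris-HCl, 25 mM CaCl2, pH 7.5. Released label was counted by liquid scintillation, in triplicate. Results are % inhibition relative to enzyme preincubated with buffer alone; groups were compared by one-way ANOVA with Dunnett's test.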

Oryctolagus cuniculus [3] = species: Oryctolagus cuniculus; test: Inhibition of IL-1-beta-induced TIMPs gene expression in rabbit HIG82 cells by QRT-PCR; type: functional, cell-based
In short: (§1)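 Rabbit HIG-82 fibroblast-like synoviocytes were grown in Ham's F-12/10% FBS to 80% confluence. They were serum-starved 2 h with or without 5 µM peptide; controls got medium or vehicle (0.1% DMSO). Cells were then stimulated 24 h with rhIL-1β 5 ng/mL, washed in cold PBS, RNA extracted, and transcripts measured by qRT-PCR.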

Homo sapiens [4] = species: Homo sapiens; test: Inhibition of IL-1-beta-induced MMP1 levels in human RASFs after 1 hr by ELISA; type: functional
In short: (§2)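 Primary synovial fibroblasts from three RA knee-replacement patients, passages 3-8, grown to confluence and serum-starved 16 h. Cells were preincubated 1 h at 37 °C with 5 µM peptide or vehicle (0.1% DMSO final), then given hrIL-1β 10 ng/mL for 24 h. Supernatants were stored at -20 °C, and type IIA sPLA2 or MMP-1/-2/-9 was measured by ELISA in triplicate.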

Homo sapiens [5] = species: Homo sapiens; test: Inhibition of IL-1-beta-induced MMP1 gene expression in human RASFs by QRT-PCR; type: functional
In short: (§3)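 Primary synovial fibroblasts from three RA patients (passages 3-8), grown to confluence in DMEM/10% FBS and serum-starved 16 h. Preincubated 1 h with 5 µM peptide or vehicle (0.1% DMSO final), then stimulated 24 h with hrIL-1β 10 ng/mL. Cells from 3 flasks pooled per group, total RNA isolated and DNase-treated, then transcripts quantified by qRT-PCR. Unstimulated cells served as controls.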

Oryctolagus cuniculus [6] = species: Oryctolagus cuniculus; test: Inhibition of IL-1-beta-induced sPLA2 gene expression in rabbit HIG82 cells by QRT-PCR; type: functional, cell-based; in short: as §1
Homo sapiens [7] = species: Homo sapiens; test: Inhibition of IL-1-beta-induced sPLA2 gene expression in human RASFs by QRT-PCR; type: functional; in short: as §3
Homo sapiens [8] = species: Homo sapiens; test: Inhibition of IL-1-beta-induced sPLA2 production in human RASFs at 5 uM by ELISA; type: functional; in short: as §2
Oryctolagus cuniculus [9] = species: Oryctolagus cuniculus; test: Inhibition of IL-1-beta-induced MMP1 gene expression in rabbit HIG82 cells by QRT-PCR; type: functional, cell-based; in short: as §1
Homo sapiens [10] = species: Homo sapiens; test: Inhibition of IL-1-beta-induced MMP9 gene expression in human RASFs by QRT-PCR; type: functional; in short: as §3
Homo sapiens [11] = species: Homo sapiens; test: Inhibition of IL-1-beta-induced TIMPs gene expression in human RASFs by QRT-PCR; type: functional; in short: as §3
Oryctolagus cuniculus [12] = species: Oryctolagus cuniculus; test: Inhibition of IL-1-beta-induced MMP2 gene expression in rabbit HIG82 cells by QRT-PCR; type: functional, cell-based; in short: as §1
Oryctolagus cuniculus [13] = species: Oryctolagus cuniculus; test: Inhibition of IL-1-beta-induced MMP9 gene expression in rabbit HIG82 cells by QRT-PCR; type: functional, cell-based; in short: as §1
Homo sapiens [14] = species: Homo sapiens; test: Inhibition of IL-1-beta-induced MMP2 levels in human RASFs after 1 hr by ELISA; type: functional; in short: as §2
[15] = Toxicity against human RASF at 1 to 10 uM after 24 hrs
In short: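 Primary RA synovial fibroblasts (passages 3-8) were exposed to peptide at 1, 5 and 10 µM for 24 h. Viability was read by the XTT cell proliferation assay.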

Homo sapiens [16] = species: Homo sapiens; test: Inhibition of IL-1-beta-induced MMP9 levels in human RASFs after 1 hr by ELISA; type: functional; in short: as §2
Homo sapiens [17] = species: Homo sapiens; test: Inhibition of IL-1-beta-induced sPLA2 production in human RASFs by ELISA; type: functional
In short: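 RA synovial fibroblasts (passages 3-8, serum-starved 16 h) were preincubated 1 h at 37 °C with peptide (1, 2.5, 5 or 10 µM) or vehicle (0.1% DMSO final), then cultured a further 24 h with or without IL-1β 10 ng/mL. Supernatant sPLA2-IIA was measured by EIA in triplicate; mean ± SD from a representative of three RASF lines.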

Homo sapiens [18] = species: Homo sapiens; test: Effect on IL-1-beta-stimulated TIMP2 production in human RASFs; type: functional
Homo sapiens [19] = species: Homo sapiens; test: Inhibition of IL-1-beta-induced MMP2 gene expression in human RASFs by QRT-PCR; type: functional; in short: as §3

Molecule	IC50 [1] [µM]	inhibition (Homo sapiens [2]) [%]	other results
CC[C@H](C)[C@@H](NC(=O)[C@H](CC(=O)O)NC(=O)[C@@H](NC(=O)[C@@H](N)CCCNC(=N)N)C(C)C)C(=O)N[C@@H](Cc1cnc[nH]1)C(=O)N[C@H](C(=O)N[C@@H](Cc1c[nH]c2ccccc12)C(=O)N[C@@H](CC(=O)O)C(=O)NCC(=O)N[C@H](C(=O)O)C(C)C)C(C)C	3.67	59.5	
H-VDIHVWSGV-OH	5.25	52.5	
H-LGRVDIHVWDGVY-OH	5.95	48.7	
H-VDIHVWDGVVDIHVWDGV-OH	1.19	74.5	Activity (Oryctolagus cuniculus [3]): inactive; Activity (Homo sapiens [4]): Active; Activity (Homo sapiens [5]): Active; Activity (Oryctolagus cuniculus [6]): Active; Activity (Homo sapiens [7]): Active; Activity (Homo sapiens [8]): Active; Activity (Oryctolagus cuniculus [9]): Active; Activity (Homo sapiens [10]): Active; Activity (Homo sapiens [11]): inactive; Activity (Oryctolagus cuniculus [12]): Active; Activity (Oryctolagus cuniculus [13]): Active; Activity (Homo sapiens [14]): Active; Activity [15]: Non-toxic; Activity (Homo sapiens [16]): Active; Activity (Homo sapiens [17]): Dose-dependent effect; Activity (Homo sapiens [18]): inactive; Activity (Homo sapiens [19]): Active
H-LGRVDIHVWDGV-OH		34.2	
H-LGRVDIHVWDGVYIR-OH	5.75	51	
CC[C@H](C)[C@@H](NC(=O)[C@@H](N)CC(=O)O)C(=O)N[C@@H](Cc1cnc[nH]1)C(=O)N[C@H](C(=O)N[C@@H](Cc1c[nH]c2ccccc12)C(=O)N[C@@H](CC(=O)O)C(=O)NCC(=O)N[C@H](C(=O)O)C(C)C)C(C)C	5.75	45.9	
H-VDIHVWAGV-OH	5.45	48.5	
H-VDIHVWEGV-OH	4.95	57.6	
H-IHVWDGV-OH	6.21	35.4	
H-LGRVDIHVWDGVYIRG-OH	5.6	52.4	
H-LGRVDIHVWDGVYIRGR-OH	5.3	55.6	
CCc1c(C(=O)C(N)=O)c2c(OCC(=O)O)cccc2n1Cc1ccccc1 [VARESPLADIB]			Activity (Homo sapiens [4]): Active; Activity (Homo sapiens [8]): Active; Activity (Homo sapiens [14]): Active; Activity [15]: Non-toxic; Activity (Homo sapiens [16]): Active; Activity (Homo sapiens [18]): inactive
CC[C@H](C)[C@@H](NC(=O)[C@H](CC(=O)O)NC(=O)[C@@H](NC(=O)[C@H](CCCNC(=N)N)NC(=O)CN)C(C)C)C(=O)N[C@@H](Cc1cnc[nH]1)C(=O)N[C@H](C(=O)N[C@@H](Cc1c[nH]c2ccccc12)C(=O)N[C@@H](CC(=O)O)C(=O)NCC(=O)N[C@H](C(=O)O)C(C)C)C(C)C		14.2	
H-LGRVDIHVWDGVYI-OH	5.8	49.7	
CC[C@H](C)[C@@H](NC(=O)[C@H](CC(=O)O)NC(=O)[C@@H](N)C(C)C)C(=O)N[C@@H](Cc1cnc[nH]1)C(=O)N[C@H](C(=O)N[C@@H](Cc1c[nH]c2ccccc12)C(=O)N[C@@H](CC(=O)O)C(=O)NCC(=O)N[C@H](C(=O)O)C(C)C)C(C)C	3.8	56.4	
